# Key:
# [1] = biological target: 5-hydroxytryptamine receptor 7 (Homo sapiens, UniProt P34969); assay: Displacement of [3H]CT from human 5-HT7 receptor expressed in CHO cells by scintillation spectrometry; assay type: cell-based
# Summary of the method: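 Cloned human 5-HT7 receptor from CHO cells, run under the supplier's recommended conditions with [3H]CT. Nonspecific binding with 25 μM clozapine. Ended by GF/C filtration, then scintillation counting. Ki taken from two nine-concentration displacement curves run in triplicate, single-site fit.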
# [2] = biological target: T1, 5-hydroxytryptamine receptor 1A (Rattus norvegicus) (UniProt P19327); assay: Displacement of [3H]8-OH-DPAT from 5-HT1A receptor in rat frontal cortex membrane at 10^-7 M after 45 mins by scintillation counting; assay type: cell membranes
# T1 sequence (whole entry): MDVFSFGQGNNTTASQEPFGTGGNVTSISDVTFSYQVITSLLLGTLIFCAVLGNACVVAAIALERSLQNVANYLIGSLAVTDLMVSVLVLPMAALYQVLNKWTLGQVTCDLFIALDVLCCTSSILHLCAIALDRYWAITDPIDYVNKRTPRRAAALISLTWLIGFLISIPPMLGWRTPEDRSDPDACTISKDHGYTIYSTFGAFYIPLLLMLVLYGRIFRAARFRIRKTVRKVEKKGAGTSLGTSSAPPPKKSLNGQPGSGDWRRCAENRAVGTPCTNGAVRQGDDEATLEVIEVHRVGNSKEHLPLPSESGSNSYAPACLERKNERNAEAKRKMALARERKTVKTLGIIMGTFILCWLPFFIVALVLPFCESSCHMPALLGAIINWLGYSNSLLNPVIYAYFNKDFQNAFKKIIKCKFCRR
# [3] = Metabolic stability in rat liver microsomes after 60 mins by HPLC-MS/MS analysis; assay type: ADME, Microsome; conditions: read-out: Stability
# Summary of the method: (§1)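 Test compound at 100 nM final incubated with rat or human liver microsomes (0.33 mg/mL) at 37 °C for 0, 5, 15, 30 and 60 min. Buffer Tris-HCl pH 7.4 with Mg2+ and BSA. Reaction started with NADPH and stopped with ice-cold MeOH. Parent compound measured by HPLC-MS/MS, positive-ion MRM.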
# [4] = Metabolic stability in human liver microsomes after 60 mins by HPLC-MS/MS analysis; assay type: ADME, Microsome; conditions: read-out: Stability; summary of the method: as §1
# [5] = biological target: T2, Adrenergic receptor alpha-1 (Rattus norvegicus, UniProt P15823+P23944+P43140); assay: Displacement of [3H]prazosin from alpha1-adrenergic receptor in rat frontal cortex membrane after 45 mins by scintillation spectrometry; assay type: cell membranes
# T2 sequence (P15823 whole entry): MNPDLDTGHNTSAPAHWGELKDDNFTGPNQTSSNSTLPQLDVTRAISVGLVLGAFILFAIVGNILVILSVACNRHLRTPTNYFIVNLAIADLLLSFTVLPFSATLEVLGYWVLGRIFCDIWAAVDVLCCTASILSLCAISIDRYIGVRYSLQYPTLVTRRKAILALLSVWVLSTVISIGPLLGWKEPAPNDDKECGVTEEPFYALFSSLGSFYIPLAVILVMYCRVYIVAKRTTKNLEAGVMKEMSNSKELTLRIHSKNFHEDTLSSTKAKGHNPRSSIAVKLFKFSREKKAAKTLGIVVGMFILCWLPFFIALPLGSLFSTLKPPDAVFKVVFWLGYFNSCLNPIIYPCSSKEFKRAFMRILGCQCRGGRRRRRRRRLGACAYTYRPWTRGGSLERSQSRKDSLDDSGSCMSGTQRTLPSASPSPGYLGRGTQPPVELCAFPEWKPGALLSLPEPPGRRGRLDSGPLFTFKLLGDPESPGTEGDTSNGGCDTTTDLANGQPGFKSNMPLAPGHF
# T2 sequence (P23944 whole entry): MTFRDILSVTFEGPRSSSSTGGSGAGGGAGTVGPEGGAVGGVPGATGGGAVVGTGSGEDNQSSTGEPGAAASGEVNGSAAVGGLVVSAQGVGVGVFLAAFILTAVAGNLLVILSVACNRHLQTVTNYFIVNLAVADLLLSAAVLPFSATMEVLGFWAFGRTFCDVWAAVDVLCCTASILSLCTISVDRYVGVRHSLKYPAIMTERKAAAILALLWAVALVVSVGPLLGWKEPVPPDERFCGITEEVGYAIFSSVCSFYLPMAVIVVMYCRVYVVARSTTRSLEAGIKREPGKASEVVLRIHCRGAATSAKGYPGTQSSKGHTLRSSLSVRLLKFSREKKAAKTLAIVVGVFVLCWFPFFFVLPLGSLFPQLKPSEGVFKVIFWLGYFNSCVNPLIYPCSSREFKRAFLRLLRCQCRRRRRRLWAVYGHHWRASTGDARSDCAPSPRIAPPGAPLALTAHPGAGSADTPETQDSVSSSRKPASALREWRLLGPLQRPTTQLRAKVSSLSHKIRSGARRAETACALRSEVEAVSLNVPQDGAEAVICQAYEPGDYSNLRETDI
# T2 sequence (P43140 whole entry): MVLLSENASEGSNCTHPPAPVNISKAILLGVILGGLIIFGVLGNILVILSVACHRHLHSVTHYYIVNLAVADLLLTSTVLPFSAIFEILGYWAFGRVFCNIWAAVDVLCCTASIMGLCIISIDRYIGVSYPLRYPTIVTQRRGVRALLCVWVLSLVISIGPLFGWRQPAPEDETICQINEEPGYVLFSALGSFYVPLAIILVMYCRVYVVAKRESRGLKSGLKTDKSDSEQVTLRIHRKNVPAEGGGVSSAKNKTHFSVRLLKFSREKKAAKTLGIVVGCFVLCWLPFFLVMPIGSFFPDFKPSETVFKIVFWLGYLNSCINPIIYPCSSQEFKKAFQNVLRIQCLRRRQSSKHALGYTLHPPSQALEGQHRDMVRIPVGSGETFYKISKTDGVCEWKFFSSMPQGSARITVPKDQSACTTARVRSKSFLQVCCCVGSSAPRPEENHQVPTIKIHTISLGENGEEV
# Summary of the method: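 Rat frontal cortex tissue frozen on dry ice, homogenised in 50 mM Tris-HCl pH 7.7 and washed by centrifugation. [3H]prazosin at 0.6 nM; 10 μM prazosin defines nonspecific binding. 45 min at 25 °C, GF/B filtration, scintillation counting. Triplicates; Ki from two nine-concentration curves fitted to a single-site model.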
# Rattus norvegicus = assay: Anxiolytic activity in ip dosed Wistar rat assessed as number of punished licks administered 30 mins prior to test by conflict drinking Vogel test; assay type: functional; conditions: read-out: MED
# Summary of the method: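 Male Wistar rats, 160–180 g, water-deprived 48 h and fasted 24 h. Drug or vehicle given ip 30 min before testing, carried out in a quiet room at 23 °C between 07:30 and 13:00. Modified Vogel procedure. Mean ± SEM tolerated shocks per group, one-way ANOVA with Duncan's test; MED reported.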
# [6] = Selectivity ratio of Ki for alpha1-adrenergic receptor in rat frontal cortex membrane to Ki for human 5-HT7 receptor; assay type: cell membranes
# Mus musculus [7] = assay: Antidepressant activity in ip dosed NMRI mouse assessed as decrease in immobility time administered 30 mins prior to test measured last 4 mins of 6 mins testing period by forced swimming test; assay type: functional; conditions: read-out: MED
# Summary of the method: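 Mice given drug or vehicle ip 30 min before test. Each mouse placed in a 17.7 cm high, 12 cm diameter glass cylinder holding 25 °C water to 12.5 cm depth, four mice at a time. Immobility (floating, only movements keeping head above water) timed over the last 4 min of a 6 min session.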
# Mus musculus [8] = assay: Anxiolytic activity in ip dosed NMRI mouse assessed as behavioral activity administered 30 mins prior to test measured up to 5 mins by light-dark test; assay type: functional; conditions: read-out: MED
# Summary of the method: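 Male NMRI mice, 25–33 g, housed in the dark, dosed ip 30 min before test. Each mouse placed in the centre of the lit side of an automated two-compartment chamber under a 2-lx light. Activity recorded for 5 min: time in each area, transitions, horizontal and vertical activity. Means ± SEM, one-way ANOVA with Duncan's test; MED reported.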
# [9] = Drug level in NMRI mouse brain at 3 mg/kg, ip after 30 mins by HPLC/MS/MS analysis; assay type: ADME, organism-based; parameters: dose 3 mg/kg, route intraperitoneal; conditions: read-out: Drug uptake
# Summary of the method: (§2)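 Male NMRI mice, 25–30 g, given four compounds together ip as a cassette suspension in 0.4% methyl cellulose (n = 3/dose). After 30 min, vena cava blood and brain collected. Brain homogenised in 4 volumes of water; samples extracted with acetonitrile–water 3:1 and analysed by gradient HPLC-MS/MS against spiked calibrators. Brain/plasma given as percentage.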
# [10] = Drug level in NMRI mouse brain at 10 mg/kg, ip after 30 mins by HPLC/MS/MS analysis; assay type: ADME, organism-based; parameters: dose 10 mg/kg, route intraperitoneal; conditions: read-out: Drug uptake; summary of the method: as §2
# [11] = Selectivity ratio of Ki for 5-HT1A receptor in rat frontal cortex membrane to Ki for human 5-HT7 receptor; assay type: cell membranes
# [12] = Drug level in NMRI mouse brain at 1 mg/kg, ip after 30 mins by HPLC/MS/MS analysis; assay type: ADME, organism-based; parameters: dose 1 mg/kg, route intraperitoneal; conditions: read-out: Drug uptake; summary of the method: as §2
# [13] = Plasma concentration in NMRI mouse at 3 mg/kg, ip after 30 mins by HPLC-MS/MS analysis; assay type: ADME, organism-based; parameters: dose 3 mg/kg, route intraperitoneal; summary of the method: as §2
# [14] = Plasma concentration in NMRI mouse at 1 mg/kg, ip after 30 mins by HPLC-MS/MS analysis; assay type: ADME, organism-based; parameters: dose 1 mg/kg, route intraperitoneal; summary of the method: as §2
# [15] = biological target: T3, 5-hydroxytryptamine receptor 1A (Rattus norvegicus, UniProt P19327); assay: Displacement of [3H]8-OH-DPAT from 5-HT1A receptor in rat frontal cortex membrane after 45 mins by scintillation counting; assay type: cell membranes
# T3 sequence (P19327 whole entry): T1 sequence (whole entry)
# Summary of the method: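 Membranes from adult rat frontal cortex, prepared in 50 mM Tris-HCl pH 7.7 with washes and a 37 °C preincubation. Incubation buffer: 6.66 mM CaCl2, 16.66 μM pargyline, 0.166% ascorbic acid. Ligand 1.5 nM [3H]8-OH-DPAT; 10 μM 5-HT defines nonspecific binding. 45 min at 25 °C, GF/B filtration, scintillation counting. Triplicates; Ki from two nine-point curves, single-site fit.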
# [16] = Plasma concentration in NMRI mouse at 10 mg/kg, ip after 30 mins by HPLC-MS/MS analysis; assay type: ADME, organism-based; parameters: dose 10 mg/kg, route intraperitoneal; summary of the method: as §2
# [17] = biological target: Adrenergic receptor alpha-1 (Rattus norvegicus) (UniProt P15823+P23944+P43140); assay: Displacement of [3H]prazosin from alpha1-adrenergic receptor in rat frontal cortex membrane at 10^-7 M after 45 mins by scintillation spectrometry; assay type: cell membranes
# Summary of the method: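 Rat frontal cortex membranes (tissue frozen on dry ice, homogenized in 50 mM Tris-HCl pH 7.7, washed by repeated 40 000 g spins at 4 °C) incubated with 0.6 nM [3H]prazosin, 45 min at 25 °C, triplicates; nonspecific binding with 10 μM prazosin. Filtration over GF/B filters presoaked in 0.05% polyethylenimine, scintillation counting; single test concentration 10^-7 M.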
# Sequence of 5-hydroxytryptamine receptor 7 (P34969 whole entry): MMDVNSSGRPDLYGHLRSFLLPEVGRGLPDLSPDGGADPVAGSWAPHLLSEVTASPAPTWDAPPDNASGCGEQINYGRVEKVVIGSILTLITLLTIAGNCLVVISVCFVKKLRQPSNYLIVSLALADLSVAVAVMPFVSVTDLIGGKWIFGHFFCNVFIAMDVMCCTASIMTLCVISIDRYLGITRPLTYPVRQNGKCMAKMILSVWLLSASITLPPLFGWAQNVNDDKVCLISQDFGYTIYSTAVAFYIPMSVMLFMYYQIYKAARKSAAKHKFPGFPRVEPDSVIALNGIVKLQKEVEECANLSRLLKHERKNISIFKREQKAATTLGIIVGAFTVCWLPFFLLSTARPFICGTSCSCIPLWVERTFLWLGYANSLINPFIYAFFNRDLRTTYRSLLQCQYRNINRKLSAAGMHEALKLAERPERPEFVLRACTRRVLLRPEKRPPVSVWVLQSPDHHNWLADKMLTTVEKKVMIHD
SMILES,Ki [1],inhibition [2],remaining at 1 h [3],remaining at 1 h [4],Ki [5],minimal effective dose (Rattus norvegicus),Ratio Ki [6],minimal effective dose (Mus musculus [7]),minimal effective dose (Mus musculus [8]),concentration at 0.5 h [9],concentration at 0.5 h [10],Ratio Ki [11],concentration at 0.5 h [12],concentration at 0.5 h [13],concentration at 0.5 h [14],Ki [15],concentration at 0.5 h [16],inhibition [17]
CCC1(CCCCN2CCN(c3ccc(Cl)cc3)CC2)C(=O)Nc2c1cc(Cl)c(F)c2Cl (stereo unspecified),96 nM,10%,72%,76%,380 nM,> 20 mg/kg,4,> 30 mg/kg,> 10 mg/kg,–,–,–,–,–,–,–,–,–
CCC1(CCCCN2CCN(c3cccc(Cl)c3)CC2)C(=O)Nc2ccccc21 (stereo unspecified),0.4 nM,–,4%,31%,31 nM,> 10 mg/kg,78,–,> 20 mg/kg,613 nM,824 nM,115,65 nM,168 nM,22 nM,46 nM,272 nM,–
O=C1Nc2ccc(F)cc2C1CCCCN1CC=C(c2cccc(C(F)(F)F)c2)CC1 (stereo unspecified),40 nM,–,–,–,–,–,–,–,–,–,–,–,–,–,–,55 nM,–,11%
CCC1(CCCCN2CCN(c3ccc(Cl)cc3)CC2)C(=O)Nc2c(Cl)cc(Cl)cc21 (stereo unspecified),9.5 nM,5%,76%,53%,110 nM,5 mg/kg,12,> 30 mg/kg,1 mg/kg,–,–,> 100,–,–,–,–,–,–
CCC1(CCCCN2CCN(c3ccc(Cl)c(Cl)c3)CC2)C(=O)Nc2ccccc21 (stereo unspecified),0.6 nM,11%,13%,29%,125 nM,–,208,> 10 mg/kg,–,223 nM,1150 nM,> 100,43 nM,174 nM,31 nM,–,861 nM,–

# From ChEMBL document CHEMBL1833955, “Optimization of (arylpiperazinylbutyl)oxindoles exhibiting selective 5-HT₇ receptor antagonist activity” (J Med Chem, 2011)
